Tested on: U2OS
Experiment: Multiplex assay against U2OS
Format: toxicity, cell-based
Conditions: human
In short: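 Imaging took place on a CQ1 microscope at 37°C and 5% CO2 once compound had been added to live cells stained at seeding with Hoechst33342, BioTracker Green Microtubule Cytoskeleton Dye, MitoTracker Red and Annexin V Alexa Fluor 680. CellPathfinder machine-learning gating classed cells as Hoechst high-intensity objects or normal cells, classed normal cells as having healthy, pyknosed or fragmented nuclei, and classed pyknosed cells as mitotic or apoptotic. Tubulin, mitochondrial-mass and membrane-permeability phenotypes are per cents of the healthy-nucleus cells.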

[1] = 12 h, 1 µM, compound concentration 1 uM, replicate 1
[2] = 12 h, 1 µM, compound concentration 1 uM, replicate 2
[3] = 12 h, 10 µM, compound concentration 10 uM, replicate 1
[4] = 12 h, 10 µM, compound concentration 10 uM, replicate 2
[5] = 24 h, 1 µM, compound concentration 1 uM, replicate 1
[6] = 24 h, 1 µM, compound concentration 1 uM, replicate 2
[7] = 24 h, 10 µM, compound concentration 10 uM, replicate 1
[8] = 24 h, 10 µM, compound concentration 10 uM, replicate 2

In the case of CCN1CCN(c2ccc(Nc3cc(N(C)C(=O)Nc4c(Cl)c(OC)cc(OC)c4Cl)ncn3)cc2)CC1 [INFIGRATINIB], the “Population Apoptotic (%)” value [1] is reported as 33%, the “Population Fragmented Nuclei (%)” value [1] is reported as 15% and the “Population Healthy Nuclei (%)” value [1] is reported as 60%. The “Population Hoechst High Intensity Objects (%)” value [1] was 4%, the “Population Membrane Permeable-Phenotype (%)” value [1] was 20% and the “Population Mitochondria Different-Phenotype (%)” value [1] was 38%. For the same compound, the “Population Mitotic Cells (%)” value [1] was 66%, the “Population Normal (%)” value [1] was 95% and the “Population Pyknosed Nuclei (%)” value [1] was 24%. For the same compound, the “Population Tubulin-Different-Phenotype (%)” value [1] was 71%, the “Total Cell Count” value [1] was 142 and the “Population Apoptotic (%)” value [2] was 40%. The “Population Fragmented Nuclei (%)” value [2] was 26%, the “Population Healthy Nuclei (%)” value [2] was 51% and the “Population Hoechst High Intensity Objects (%)” value [2] was 10%. The “Population Membrane Permeable-Phenotype (%)” value [2] was 21%, the “Population Mitochondria Different-Phenotype (%)” value [2] was 55% and the “Population Mitotic Cells (%)” value [2] was 59%. For the same compound, the “Population Normal (%)” value [2] was 89%, the “Population Pyknosed Nuclei (%)” value [2] was 21% and the “Population Tubulin-Different-Phenotype (%)” value [2] was 55%. For the same compound, the “Total Cell Count” value [2] was 127, the “Population Apoptotic (%)” value [3] was 50% and the “Population Fragmented Nuclei (%)” value [3] was 4%. The “Population Healthy Nuclei (%)” value [3] was 87%, the “Population Hoechst High Intensity Objects (%)” value [3] was 6% and the “Population Membrane Permeable-Phenotype (%)” value [3] was 11%. The “Population Mitochondria Different-Phenotype (%)” value [3] was 17%, the “Population Mitotic Cells (%)” value [3] was 50% and the “Population Normal (%)” value [3] was 93%. The “Population Pyknosed Nuclei (%)” value [3] was 7%, the “Population Tubulin-Different-Phenotype (%)” value [3] was 18% and the “Total Cell Count” value [3] was 198. For the same compound, the “Population Apoptotic (%)” value [4] was 16%, the “Population Fragmented Nuclei (%)” value [4] was 7% and the “Population Hoechst High Intensity Objects (%)” value [4] was 13%. The “Population Mitochondria Different-Phenotype (%)” value [4] was 18%, the “Population Mitotic Cells (%)” value [4] was 83% and the “Population Normal (%)” value [4] was 86%. The “Population Pyknosed Nuclei (%)” value [4] was 5%, the “Population Tubulin-Different-Phenotype (%)” value [4] was 13% and the “Total Cell Count” value [4] was 86. The “Population Apoptotic (%)” value [5] was 49%, the “Population Fragmented Nuclei (%)” value [5] was 16% and the “Population Healthy Nuclei (%)” value [5] was 44%. The “Population Hoechst High Intensity Objects (%)” value [5] was 8%, the “Population Membrane Permeable-Phenotype (%)” value [5] was 30% and the “Population Mitochondria Different-Phenotype (%)” value [5] was 63%. The “Population Mitotic Cells (%)” value [5] was 50%, the “Population Normal (%)” value [5] was 91% and the “Population Pyknosed Nuclei (%)” value [5] was 38%. For the same compound, the “Population Tubulin-Different-Phenotype (%)” value [5] was 81%, the “Total Cell Count” value [5] was 192 and the “Population Apoptotic (%)” value [6] was 70%. For the same compound, the “Population Fragmented Nuclei (%)” value [6] was 30%, the “Population Healthy Nuclei (%)” value [6] was 39% and the “Population Hoechst High Intensity Objects (%)” value [6] was 14%. The “Population Membrane Permeable-Phenotype (%)” value [6] was 19%, the “Population Mitochondria Different-Phenotype (%)” value [6] was 78% and the “Population Mitotic Cells (%)” value [6] was 29%. The “Population Normal (%)” value [6] was 85%, the “Population Pyknosed Nuclei (%)” value [6] was 30% and the “Population Tubulin-Different-Phenotype (%)” value [6] was 70%. For the same compound, the “Total Cell Count” value [6] was 151, the “Population Apoptotic (%)” value [7] was 14% and the “Population Fragmented Nuclei (%)” value [7] was 5%. The “Population Healthy Nuclei (%)” value [7] was 87%, the “Population Hoechst High Intensity Objects (%)” value [7] was 2% and the “Population Membrane Permeable-Phenotype (%)” value [7] was 15%. For the same compound, the “Population Mitochondria Different-Phenotype (%)” value [7] was 14%, the “Population Mitotic Cells (%)” value [7] was 85% and the “Population Normal (%)” value [7] was 97%. The “Population Pyknosed Nuclei (%)” value [7] was 7%, the “Population Tubulin-Different-Phenotype (%)” value [7] was 23% and the “Total Cell Count” value [7] was 199. The “Population Apoptotic (%)” value [8] was 27%, the “Population Fragmented Nuclei (%)” value [8] was 10% and the “Population Healthy Nuclei (%)” value [8] was 81%. The “Population Hoechst High Intensity Objects (%)” value [8] was 9%, the “Population Membrane Permeable-Phenotype (%)” value [8] was 17% and the “Population Mitochondria Different-Phenotype (%)” value [8] was 20%. For the same compound, the “Population Mitotic Cells (%)” value [8] was 72%, the “Population Normal (%)” value [8] was 90% and the “Population Pyknosed Nuclei (%)” value [8] was 8%. The “Population Tubulin-Different-Phenotype (%)” value [8] was 11% and the “Total Cell Count” value [8] was 81.

Source: ChEMBL document CHEMBL4689842, “EUbOPEN Chemogenomics Library wave 1” (2021)
